Data taken from ChEMBL document CHEMBL4715734, “Discovery of the Potent and Selective M1 PAM-Agonist N-[(3R,4S)-3-Hydroxytetrahydro-2H-pyran-4-yl]-5-methyl-4-[4-(1,3-thiazol-4-yl)benzyl]pyridine-2-carboxamide (PF-06767832): Evaluation of Efficacy and Cholinergic Side Effects” (J Med Chem, 2016).

Columns and labels:
[1] = Unbound plasma concentration in amphetamine-induced C57BL/6J mouse model of hyperlocomotion at 3.2 mg/kg, sc measured after 1 hr; type: ADME, organism-based; details: in vivo
Summary of the method: (§1)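 Satellite PK animals from the mouse aLMA study, N=2/dose. Dosed subcutaneously with a solution in 5/15/80 DMSO/Solutol/water. Plasma and brain were sampled at T = 1 h.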

[2] = Unbound brain concentration in scopolamine-induced Wistar rat model at 0.1 mg/kg, po measured after 1 hr; type: ADME, organism-based; details: in vivo
[3] = Toxicity in male rat assessed as increase in body weight at 10 mg/kg, po administered for 14 days; type: organism-based; details: in vivo, 336 h, time 14 day
Summary of the method: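 Two-week repeat-dose toxicity study in rats. Oral dosing in 0.5% methylcellulose at 3, 10, 30 (males)/15 (females) mg/kg, N=4/sex/dose. Food intake, body weight gain and histopathology were assessed.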

[4] = Toxicity in dog assessed as salivation at 5 mg/kg, po using spray-dried dispersion formulation; type: organism-based, Canis lupus familiaris; details: in vivo
[5] = Unbound plasma concentration in CD-1 mouse at 10 mg/kg, sc measured after 2 hrs by LC-MS/MS analysis; type: ADME, organism-based; details: in vivo
[6] = fAUC (0 to 24 hrs) in rat at 30 mg/kg, po administered for 14 days; type: ADME, organism-based; details: in vivo, 336 h, time 14 day
Summary of the method: (§2)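 2-week repeat oral dosing in rats, 0.5% methylcellulose formulation; N=4/sex/dose; doses 3, 10, 30 (males)/15 (females) mg/kg; unbound exposures reported per dose and sex.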

[7] = Partial agonist activity at muscarinic M2/M3 receptor in Hartley guinea pig ileum assessed as stimulation of contraction relative to carbachol; type: tissue-based, Cavia porcellus
Summary of the method: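 Agonist mode used a guinea pig ileum tissue bath with the compound applied alone. Concentration–response curves were run with or without the non-selective muscarinic antagonist atropine. Contraction was expressed relative to the maximal carbachol response.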

[8] = Unbound brain concentration in CD-1 mouse at 3.2 mg/kg, sc measured after 2 hrs by LC-MS/MS analysis; type: ADME, organism-based; details: in vivo
[9] = Unbound brain concentration in amphetamine-induced C57BL/6J mouse model of hyperlocomotion at 3.2 mg/kg, sc measured after 1 hr; type: ADME, organism-based; details: in vivo; summary of the method: as §1
[10] = Toxicity in dog at 1 mg/kg, po using spray-dried dispersion formulation; type: organism-based, Canis lupus familiaris; details: in vivo
[11] = fCmax in rat at 10 mg/kg, po administered for 14 days; type: ADME, organism-based; details: in vivo, 336 h, time 14 day; summary of the method: as §2
[12] = Unbound plasma concentration in amphetamine-induced C57BL/6J mouse model of hyperlocomotion at 1 mg/kg, sc measured after 1 hr; type: ADME, organism-based; details: in vivo; summary of the method: as §1
[13] = Unbound plasma concentration in […] in Sprague-Dawley rat model at 3.2 mg/kg, sc measured after 1.67 hrs; type: ADME, organism-based; details: in vivo
Summary of the method: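 Randomly selected animals (N=2/dose) at the end of the rat PPI study, T = 1.67 h. Dosed subcutaneously as a suspension in 0.5% methylcellulose in water. Plasma and brain concentrations were averaged.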

[14] = molecular target: T1, Muscarinic acetylcholine receptor M1 (Homo sapiens, UniProt P11229); assay: Partial agonist activity at human muscarinic M1 receptor stably expressed in CHO cells assessed as increase in intracellular calcium level measured after 10 mins by Fluo-8AM dye based FLIPR TETRA method; type: functional, cell-based
T1 sequence (P11229 whole entry): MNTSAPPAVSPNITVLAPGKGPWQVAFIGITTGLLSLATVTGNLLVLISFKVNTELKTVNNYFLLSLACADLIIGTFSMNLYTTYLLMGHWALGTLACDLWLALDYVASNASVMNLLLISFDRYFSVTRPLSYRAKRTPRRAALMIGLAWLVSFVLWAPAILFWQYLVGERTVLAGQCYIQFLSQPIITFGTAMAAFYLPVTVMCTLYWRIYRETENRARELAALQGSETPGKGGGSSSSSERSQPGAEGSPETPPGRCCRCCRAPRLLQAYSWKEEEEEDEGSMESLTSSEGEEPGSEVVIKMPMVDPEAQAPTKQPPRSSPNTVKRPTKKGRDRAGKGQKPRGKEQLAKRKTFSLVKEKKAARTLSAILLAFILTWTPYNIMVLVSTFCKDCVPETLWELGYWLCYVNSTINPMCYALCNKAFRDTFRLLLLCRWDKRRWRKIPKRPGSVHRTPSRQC

## Cc1cnc(C(=O)N[C@H]2CCOC[C@@H]2O)cc1Cc1ccc(-c2cscn2)cc1
[1]
  Cp(f): 255 nM
[2]
  Drug uptake(free): 0.31 nM
[3]
  Activity: Non-Toxic
[4]
  Activity: Toxic
[5]
  Cp(f): 574 nM
[6]
  fAUC: 13.211 µM·h
[7]
  Emax: 77%
[8]
  Drug uptake(free): 52.8 nM
[9]
  Drug uptake(free): 85.2 nM
[10]
  Activity: Non-Toxic
[11]
  fCmax: 562 nM
[12]
  Cp(f): 76.1 nM
[13]
  Cp(f): 123 nM
[14]
  EC50: ≥ 3.9 µM
